Assay results from ChEMBL document CHEMBL1154191, “Evaluation of spirocyclic 3-(3-fluoropropyl)-2-benzofurans as sigma1 receptor ligands for neuroimaging with positron emission tomography” (J Med Chem, 2009).

Legend:
Spleen [1] = assay: Biodistribution in CD1 mouse spleen assessed per gram of wet tissue at 400 to 600 kBq, iv after 120 mins post-injection by gamma counting; format: ADME, organism-based; conditions: in vivo, 2 h
Method in brief: (§1)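 Female CD-1 mice (~8-12 weeks, 20-28 g), habituated ≥48 h and fasted 24 h with water available. The [18F] tracer (>150 GBq/μmol at end of synthesis) was given in 200 μL saline into the tail vein of conscious animals. At each time point, n=4-5, mice were anaesthetised, blood and urine sampled, then killed by cervical dislocation. Organs were weighed and γ-counted, and values calculated as % ID/g wet tissue.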

Intestine [2] = assay: Biodistribution in CD1 mouse intestine assessed per gram of wet tissue at 400 to 600 kBq, iv after 30 mins post-injection by gamma counting; format: ADME, organism-based; conditions: in vivo, 0.5 h
Method in brief: (§2)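 Female CD-1 mice (~8-12 weeks, 20-28 g) were fasted 24 h with free water. Conscious mice got 400-600 kBq [¹⁸F] tracer in saline by tail vein. At 5, 30, 60 or 120 min (n=4-5 per time) they were anesthetized, blood and urine sampled, then killed by cervical dislocation. Organs were weighed and γ-counted, giving % ID/g wet tissue.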

Intestine [3] = assay: Biodistribution in CD1 mouse intestine assessed per gram of wet tissue at 400 to 600 kBq, iv after 60 mins post-injection by gamma counting in presence of 1 mg/kg, ip sigma 1/sigma 2 receptor antagonist haloperidol treated before compound addition; format: organism-based; parameters: dose 1 mg/kg, route intravenous; conditions: in vivo, 1 h
Method in brief: (§3)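 Blocking arm in fasted female CD-1 mice (n=5). […] Animals were killed at 60 min post-injection, and organs were weighed and γ-counted as % ID/g wet tissue. Percent change was taken against the 60 min control group, with two-tailed unpaired Student's t test.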

Pancreas [4] = assay: Drug uptake in CD1 mouse pancreas at 400 to 600 kBq, iv after 120 mins post-injection by gamma counting relative to initial uptake; format: ADME, organism-based; conditions: in vivo, 2 h
Method in brief: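 Organ % ID/g was measured by γ-counting after tail-vein injection of 400-600 kBq [18F] tracer in saline to fasted female CD-1 mice (n=4-5 per time). The 120 min pi value is expressed relative to the initial (5 min pi) uptake.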

[5] = Biodistribution in CD1 mouse urine assessed as per gram of wet bladder at 400 to 600 kBq, iv after 30 mins post-injection by gamma counting; format: ADME, organism-based; conditions: in vivo, 0.5 h; method in brief: as §1
Cerebellum [6] = assay: Biodistribution in CD1 mouse cerebellum assessed per gram of wet tissue at 400 to 600 kBq, iv after 30 mins post-injection by gamma counting; format: ADME, organism-based; conditions: in vivo, 0.5 h; method in brief: as §2
[7] = Ratio of drug level in cerebellum to plasma in CD1 mouse at 400 to 600 kBq, iv after 120 mins post-injection; format: ADME, organism-based
Method in brief: (§4)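 Female CD-1 mice (~8-12 weeks, 20-28 g), fasted 24 h with free water; 400-600 kBq tracer in 200 μL saline by tail vein into conscious animals. Killed at set times pi (n=4-5 per time); blood and organs weighed, γ-counted, expressed as % ID/g wet tissue; ratio from cerebellum and plasma uptake.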

Cerebellum [8] = assay: Biodistribution in CD1 mouse cerebellum assessed per gram of wet tissue at 400 to 600 kBq, iv after 5 mins post-injection by gamma counting; format: ADME, organism-based; conditions: in vivo; method in brief: as §2
Lung [9] = assay: Biodistribution in CD1 mouse lung assessed per gram of wet tissue at 400 to 600 kBq, iv after 60 mins post-injection by gamma counting in presence of 1 mg/kg, ip sigma 1/sigma 2 receptor antagonist haloperidol treated before compound addition; format: organism-based; parameters: route intravenous; conditions: in vivo, 1 h
Method in brief: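 They were killed at 60 min pi, and organs were weighed and γ-counted as % ID/g wet tissue. Comparison with controls used Student's t test (independent, two-tailed).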

[10] = Metabolic stability in CD1 mouse plasma at 200 to 300 MBq, iv after 60 mins post-injection by supelcosil C18 HPLC and TLC-radiochromatography; format: ADME, organism-based; conditions: read-out: Stability
Method in brief: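 Mice received 200-300 MBq [18F] tracer in 200 μL 0.9% saline via the tail vein, and samples were taken at 45 and 60 min (n=2 per time). Plasma was obtained by centrifugation (2000g, 4 °C, 10 min); brain and liver were homogenised in ice-cold 50 mM TRIS-HCl pH 7.4. Samples were precipitated with ice-cold MeCN and centrifuged (4000g, 4 °C, 15 min), and supernatants were analysed by gradient radio-HPLC and radio-TLC, with HPLC fractions γ-counted.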

Spleen [11] = assay: Biodistribution in CD1 mouse spleen assessed per gram of wet tissue at 400 to 600 kBq, iv after 5 mins post-injection by gamma counting; format: ADME, organism-based; conditions: in vivo; method in brief: as §1
Femur [12] = assay: Biodistribution in CD1 mouse femur assessed per gram of wet tissue at 400 to 600 kBq, iv after 60 mins post-injection by gamma counting; format: ADME, organism-based; conditions: in vivo, 1 h; method in brief: as §2
Heart [13] = assay: Biodistribution in CD1 mouse heart assessed per gram of wet tissue at 400 to 600 kBq, iv after 60 mins post-injection by gamma counting; format: ADME, organism-based; conditions: in vivo, 1 h; method in brief: as §2
Pancreas [14] = assay: Biodistribution in CD1 mouse pancreas assessed per gram of wet tissue at 400 to 600 kBq, iv after 120 mins post-injection by gamma counting; format: ADME, organism-based; conditions: in vivo, 2 h; method in brief: as §1
Cerebellum [15] = assay: Biodistribution in CD1 mouse cerebellum assessed per gram of wet tissue at 400 to 600 kBq, iv after 60 mins post-injection by gamma counting in presence of 1 mg/kg, ip sigma 1/sigma 2 receptor antagonist haloperidol treated before compound addition; format: organism-based; parameters: dose 1 mg/kg, route intravenous; conditions: in vivo, 1 h; method in brief: as §3
Mus musculus = assay: Plasma concentration in CD1 mouse assessed per gram of wet tissue at 400 to 600 kBq, iv after 60 mins post-injection by gamma counting; format: ADME, organism-based; conditions: in vivo, 1 h
Method in brief: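 Female CD-1 mice (~8-12 weeks, 20-28 g), fasted 24 h with free access to water. 400-600 kBq [18F] tracer in 200 μL saline given by tail vein to conscious mice. At 5, 30, 60 or 120 min pi (n=4-5 per time) mice anaesthetised, blood taken, then euthanised. Samples weighed, γ-counted, %ID/g wet tissue calculated.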

Heart [16] = assay: Biodistribution in CD1 mouse heart assessed per gram of wet tissue at 400 to 600 kBq, iv after 30 mins post-injection by gamma counting; format: ADME, organism-based; conditions: in vivo, 0.5 h; method in brief: as §2
Muscle tissue = assay: Biodistribution in CD1 mouse muscle assessed per gram of wet tissue at 400 to 600 kBq, iv after 30 mins post-injection by gamma counting; format: ADME, organism-based; conditions: in vivo, 0.5 h; method in brief: as §1
Femur [17] = assay: Biodistribution in CD1 mouse femur assessed per gram of wet tissue at 400 to 600 kBq, iv after 5 mins post-injection by gamma counting; format: ADME, organism-based; conditions: in vivo; method in brief: as §2
[18] = Biodistribution in CD1 mouse gonad assessed per gram of wet tissue at 400 to 600 kBq, iv after 120 mins post-injection by gamma counting; format: ADME, organism-based; conditions: in vivo, 2 h; method in brief: as §2
Blood = assay: Biodistribution in CD1 mouse blood assessed per gram of wet tissue at 400 to 600 kBq, iv after 30 mins post-injection by gamma counting; format: ADME, organism-based; conditions: in vivo, 0.5 h; method in brief: as §2
Lung [19] = assay: Biodistribution in CD1 mouse lung assessed per gram of wet tissue at 400 to 600 kBq, iv after 30 mins post-injection by gamma counting; format: ADME, organism-based; conditions: in vivo, 0.5 h; method in brief: as §1
[20] = Ratio of drug level in cerebellum to plasma in CD1 mouse at 400 to 600 kBq, iv after 5 mins post-injection; format: ADME, organism-based; method in brief: as §4
Cerebellum [21] = assay: Biodistribution in CD1 mouse cerebellum assessed per gram of wet tissue at 400 to 600 kBq, iv after 60 mins post-injection by gamma counting; format: ADME, organism-based; conditions: in vivo, 1 h; method in brief: as §2

SMILES: [18F]CCCC1OC2(CCN(Cc3ccccc3)CC2)c2ccccc21 (centres undefined)
- Drug uptake (Spleen [1]): 4.65 %ID
- Drug uptake (Intestine [2]): 6.81 %ID
- Drug uptake (Intestine [3]): 6.6 %ID
- Drug uptake (Pancreas [4]): > 70%
- Drug uptake [5]: 24.3 %ID
- Drug uptake (Cerebellum [6]): 3.71 %ID
- Kp at 2 h [7]: 5.48
- Drug uptake (Cerebellum [8]): 4.62 %ID
- Drug uptake (Lung [9]): 2.11 %ID
- remaining at 1 h [10]: > 85%
- Drug uptake (Spleen [11]): 4.51 %ID
- Drug uptake (Femur [12]): 3.48 %ID
- Drug uptake (Heart [13]): 2.46 %ID
- Drug uptake (Pancreas [14]): 10.5 %ID
- Drug uptake (Cerebellum [15]): 0.63 %ID
- Drug uptake (Mus musculus): 0.52 %ID
- Drug uptake (Heart [16]): 3.75 %ID
- Drug uptake (Muscle tissue): 1.8 %ID
- Drug uptake (Femur [17]): 2.17 %ID
- Drug uptake [18]: 4.16 %ID
- Drug uptake (Blood): 0.56 %ID
- Drug uptake (Lung [19]): 7.01 %ID
- Kp at 5 min [20]: 2.49
- Drug uptake (Cerebellum [21]): 2.99 %ID
